The source made the active and inactive calls. No cut-off for these calls is given here.
Experiments:
[1] = target: T1, Tissue alpha-L-fucosidase (Bos taurus) (UniProt Q2KIM0); test: Inhibition of bovine kidney alpha-L-fucosidase at 1000 uM
T1 sequence (whole entry): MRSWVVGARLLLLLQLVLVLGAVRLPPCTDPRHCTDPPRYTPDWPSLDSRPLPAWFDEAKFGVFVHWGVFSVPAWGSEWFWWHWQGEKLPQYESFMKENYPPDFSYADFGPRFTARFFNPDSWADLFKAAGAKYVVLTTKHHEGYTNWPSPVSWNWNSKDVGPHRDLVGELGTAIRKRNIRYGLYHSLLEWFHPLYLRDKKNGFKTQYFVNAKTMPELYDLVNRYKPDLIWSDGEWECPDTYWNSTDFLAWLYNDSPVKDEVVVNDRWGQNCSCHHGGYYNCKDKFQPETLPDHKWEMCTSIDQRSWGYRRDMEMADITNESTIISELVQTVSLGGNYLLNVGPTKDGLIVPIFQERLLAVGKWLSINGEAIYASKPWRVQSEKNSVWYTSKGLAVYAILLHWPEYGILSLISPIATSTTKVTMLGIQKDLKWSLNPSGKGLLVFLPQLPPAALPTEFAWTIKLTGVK
In short: (§1)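 Commercial glycosidases were tested with a single inhibitor level of 1000 μM, and percent inhibition was recorded. "NI" means less than 50% inhibition at that concentration.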

Helix pomatia = test: Inhibition of snail beta-mannosidase at 1000 uM; in short: as §1
Beta-galactosidase = target: T2, Beta-galactosidase (Bos taurus, UniProt Q58D55); test: Inhibition of bovine liver beta-galactosidase
T2 sequence (Q58D55 whole entry): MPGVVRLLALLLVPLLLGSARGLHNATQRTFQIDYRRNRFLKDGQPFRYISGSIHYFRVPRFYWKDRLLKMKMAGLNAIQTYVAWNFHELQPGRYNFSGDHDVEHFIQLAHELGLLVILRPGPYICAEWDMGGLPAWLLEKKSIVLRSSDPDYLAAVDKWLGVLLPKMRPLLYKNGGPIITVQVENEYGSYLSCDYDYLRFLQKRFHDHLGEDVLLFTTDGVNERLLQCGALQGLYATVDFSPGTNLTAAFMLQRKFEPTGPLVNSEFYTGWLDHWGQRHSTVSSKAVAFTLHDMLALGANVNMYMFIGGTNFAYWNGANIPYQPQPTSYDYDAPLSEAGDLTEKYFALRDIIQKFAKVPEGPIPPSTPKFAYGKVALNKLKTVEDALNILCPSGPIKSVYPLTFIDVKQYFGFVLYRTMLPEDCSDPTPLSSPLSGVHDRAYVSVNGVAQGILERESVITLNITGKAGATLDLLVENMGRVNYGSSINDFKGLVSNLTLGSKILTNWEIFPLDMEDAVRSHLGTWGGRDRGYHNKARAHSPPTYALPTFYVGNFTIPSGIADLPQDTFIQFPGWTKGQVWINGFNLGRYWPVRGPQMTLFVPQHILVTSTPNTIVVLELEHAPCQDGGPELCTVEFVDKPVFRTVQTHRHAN

[2] = target: T3, Lysosomal alpha-mannosidase (Bos taurus) (UniProt Q29451); test: Inhibition of lysosomal alpha-mannosidase in MDBK cells assessed as Man5-8GlcNAc2FOS formation at 0.1 to 1 mM after 24 hrs by HPLC analysis; format: cell-based
T3 sequence (whole entry): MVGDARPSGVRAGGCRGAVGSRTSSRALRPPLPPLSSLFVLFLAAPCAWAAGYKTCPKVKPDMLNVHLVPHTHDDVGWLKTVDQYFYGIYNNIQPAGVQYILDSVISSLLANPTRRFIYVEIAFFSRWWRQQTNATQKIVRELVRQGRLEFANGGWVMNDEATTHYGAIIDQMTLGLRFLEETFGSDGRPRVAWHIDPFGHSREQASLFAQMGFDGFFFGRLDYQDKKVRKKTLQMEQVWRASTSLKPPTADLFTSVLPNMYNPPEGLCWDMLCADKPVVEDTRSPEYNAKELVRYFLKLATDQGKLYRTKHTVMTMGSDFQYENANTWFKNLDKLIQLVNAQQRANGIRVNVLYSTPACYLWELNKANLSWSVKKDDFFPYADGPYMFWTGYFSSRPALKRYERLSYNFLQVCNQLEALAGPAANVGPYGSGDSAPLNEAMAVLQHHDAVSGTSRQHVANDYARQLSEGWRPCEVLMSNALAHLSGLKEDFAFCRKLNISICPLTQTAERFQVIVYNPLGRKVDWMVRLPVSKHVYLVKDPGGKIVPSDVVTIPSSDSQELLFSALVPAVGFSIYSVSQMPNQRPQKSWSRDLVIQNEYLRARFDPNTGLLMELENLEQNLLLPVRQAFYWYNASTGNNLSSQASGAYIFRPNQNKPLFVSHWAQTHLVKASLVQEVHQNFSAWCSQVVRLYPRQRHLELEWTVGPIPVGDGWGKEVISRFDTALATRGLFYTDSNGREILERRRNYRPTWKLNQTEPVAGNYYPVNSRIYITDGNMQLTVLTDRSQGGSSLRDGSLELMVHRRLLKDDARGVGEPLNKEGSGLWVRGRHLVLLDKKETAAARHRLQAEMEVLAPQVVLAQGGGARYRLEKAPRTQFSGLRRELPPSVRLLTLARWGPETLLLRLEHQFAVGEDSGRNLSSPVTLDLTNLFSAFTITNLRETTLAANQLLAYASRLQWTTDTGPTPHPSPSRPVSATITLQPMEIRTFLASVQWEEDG
In short: (§2)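 MDBK cells were treated with azepanes alongside untreated cells and a swainsonine control (1 mM, 24 h). Free oligosaccharides (FOS) were labelled with 2-AA and profiled by fluorescence HPLC. Mannosylated species were compared: Man3GlcNAc2 and Man5-8GlcNAc2 indicate lysosomal activity, and Man5GlcNAc1 indicates cytosolic mannosidase activity.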

[3] = target: Oligo-1,6-glucosidase IMA1 (Saccharomyces cerevisiae S288c, UniProt P53051); test: Inhibition of yeast alpha-glucosidase
Beta-glucuronidase = target: T4, Beta-glucuronidase (Bos taurus, UniProt A3KMY8); test: Inhibition of bovine liver beta glucuronidase
T4 sequence (A3KMY8 whole entry): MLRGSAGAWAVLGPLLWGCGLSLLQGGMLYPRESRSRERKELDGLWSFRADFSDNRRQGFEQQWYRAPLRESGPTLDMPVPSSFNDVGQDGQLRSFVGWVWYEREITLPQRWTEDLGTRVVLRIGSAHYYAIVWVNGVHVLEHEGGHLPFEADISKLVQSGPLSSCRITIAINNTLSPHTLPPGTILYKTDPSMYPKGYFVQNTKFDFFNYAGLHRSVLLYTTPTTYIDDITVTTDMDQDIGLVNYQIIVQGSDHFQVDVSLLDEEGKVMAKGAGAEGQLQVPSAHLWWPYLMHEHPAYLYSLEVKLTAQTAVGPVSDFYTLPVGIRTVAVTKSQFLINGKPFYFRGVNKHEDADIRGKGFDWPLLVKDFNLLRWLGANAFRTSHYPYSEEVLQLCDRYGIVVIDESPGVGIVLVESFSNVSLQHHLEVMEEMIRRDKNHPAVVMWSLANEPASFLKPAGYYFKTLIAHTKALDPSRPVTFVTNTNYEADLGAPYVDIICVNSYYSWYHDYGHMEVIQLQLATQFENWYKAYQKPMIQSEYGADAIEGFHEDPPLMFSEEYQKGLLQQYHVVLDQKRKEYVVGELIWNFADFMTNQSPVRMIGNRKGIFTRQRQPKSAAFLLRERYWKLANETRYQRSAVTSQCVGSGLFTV

[4] = Inhibition of almond beta-glucosidase; design: species or system Prunus dulcis
Aspergillus niger = test: Inhibition of Aspergillus niger amyloglucosidase at 1000 uM; in short: as §1
[5] = Inhibition of jack beans alpha-mannosidase; design: species or system Canavalia ensiformis
Penicillium decumbens = test: Inhibition of Penicillium decumbens alpha-L-rhamnosidase at 1000 uM; in short: as §1
[6] = Inhibition of coffee beans alpha-galactosidase; design: species or system Coffea
[7] = target: Probable alpha-glucosidase Os06g0675700 (Oryza sativa Japonica Group) (UniProt Q653V7); test: Inhibition of rice alpha-glucosidase at 1000 uM; in short: as §1
[8] = target: T5, Uncharacterized protein (Sus scrofa) (UniProt I3LIR5); test: Inhibition of pig kidney trehalase at 1000 uM; in short: as §1
T5 sequence (whole entry): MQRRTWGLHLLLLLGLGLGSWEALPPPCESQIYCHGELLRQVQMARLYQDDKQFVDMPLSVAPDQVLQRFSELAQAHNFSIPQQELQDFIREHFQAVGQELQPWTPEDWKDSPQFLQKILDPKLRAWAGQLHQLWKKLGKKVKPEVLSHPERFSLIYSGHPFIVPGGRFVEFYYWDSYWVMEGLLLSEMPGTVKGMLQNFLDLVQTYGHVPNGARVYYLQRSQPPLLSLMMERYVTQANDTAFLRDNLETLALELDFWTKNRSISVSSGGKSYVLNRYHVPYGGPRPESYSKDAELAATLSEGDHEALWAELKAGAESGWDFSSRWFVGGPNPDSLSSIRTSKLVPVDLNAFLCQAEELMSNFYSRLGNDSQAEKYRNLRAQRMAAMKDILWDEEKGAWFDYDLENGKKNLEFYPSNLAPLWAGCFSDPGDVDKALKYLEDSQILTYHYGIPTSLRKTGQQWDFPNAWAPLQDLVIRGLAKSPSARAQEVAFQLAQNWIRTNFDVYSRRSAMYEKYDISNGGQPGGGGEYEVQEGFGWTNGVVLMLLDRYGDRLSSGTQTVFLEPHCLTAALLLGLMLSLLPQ

Prunus dulcis = test: Inhibition of almond beta-glucosidase at 1000 uM; in short: as §1
[9] = target: T3, Lysosomal alpha-mannosidase (Bos taurus); test: Inhibition of lysosomal alpha-mannosidase in MDBK cells assessed as Man5-8GlcNAc2FOS formation at 1 mM after 24 hrs by HPLC analysis; format: cell-based; in short: as §2
Coffea = test: Inhibition of coffee beans alpha-galactosidase at 1000 uM; in short: as §1
[10] = target: Oligo-1,6-glucosidase IMA1 (Saccharomyces cerevisiae S288c) (UniProt P53051); test: Inhibition of yeast alpha-glucosidase at 1000 uM; in short: as §1
Canavalia ensiformis = test: Inhibition of jack beans alpha-mannosidase at 1000 uM; in short: as §1
[11] = target: T6, Beta-glucuronidase (Bos taurus) (UniProt A3KMY8); test: Inhibition of bovine liver beta glucuronidase at 1000 uM; in short: as §1
T6 sequence (whole entry): T4 sequence (A3KMY8 whole entry)

[12] = target: Probable alpha-glucosidase Os06g0675700 (Oryza sativa Japonica Group, UniProt Q653V7); test: Inhibition of rice alpha-glucosidase
[13] = target: T7, Tissue alpha-L-fucosidase (Bos taurus, UniProt Q2KIM0); test: Inhibition of bovine kidney alpha-L-fucosidase
T7 sequence (Q2KIM0 whole entry): T1 sequence (whole entry)

MDBK = test: Inhibition of cytosolic alpha-mannosidase in MDBK cells assessed as Man5GlcNAc1 formation at 1 mM after 24 hrs by HPLC analysis; format: cell-based; conditions: Bos taurus; in short: as §2
[14] = target: T8, Glucosylceramidase (Bos taurus) (UniProt Q2KHZ8); test: Inhibition of bovine liver beta-glucosidase at 1000 uM; in short: as §1
T8 sequence (whole entry): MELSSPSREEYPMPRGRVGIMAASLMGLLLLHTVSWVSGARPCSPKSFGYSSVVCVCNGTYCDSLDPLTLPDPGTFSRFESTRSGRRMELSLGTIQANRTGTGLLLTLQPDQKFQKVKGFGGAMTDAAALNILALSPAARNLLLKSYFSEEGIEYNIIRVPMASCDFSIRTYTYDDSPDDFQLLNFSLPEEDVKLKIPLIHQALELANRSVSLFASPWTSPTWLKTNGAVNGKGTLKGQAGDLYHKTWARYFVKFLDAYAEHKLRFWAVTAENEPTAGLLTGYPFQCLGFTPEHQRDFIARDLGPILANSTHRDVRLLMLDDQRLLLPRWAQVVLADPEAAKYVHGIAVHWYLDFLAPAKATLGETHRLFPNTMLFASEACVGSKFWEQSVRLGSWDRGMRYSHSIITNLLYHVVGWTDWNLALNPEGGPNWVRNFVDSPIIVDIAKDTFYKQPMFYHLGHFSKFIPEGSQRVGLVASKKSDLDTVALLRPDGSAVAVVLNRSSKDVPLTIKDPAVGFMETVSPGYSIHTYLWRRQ

Sequence of Oligo-1,6-glucosidase IMA1 (Saccharomyces cerevisiae S288c) (P53051 whole entry): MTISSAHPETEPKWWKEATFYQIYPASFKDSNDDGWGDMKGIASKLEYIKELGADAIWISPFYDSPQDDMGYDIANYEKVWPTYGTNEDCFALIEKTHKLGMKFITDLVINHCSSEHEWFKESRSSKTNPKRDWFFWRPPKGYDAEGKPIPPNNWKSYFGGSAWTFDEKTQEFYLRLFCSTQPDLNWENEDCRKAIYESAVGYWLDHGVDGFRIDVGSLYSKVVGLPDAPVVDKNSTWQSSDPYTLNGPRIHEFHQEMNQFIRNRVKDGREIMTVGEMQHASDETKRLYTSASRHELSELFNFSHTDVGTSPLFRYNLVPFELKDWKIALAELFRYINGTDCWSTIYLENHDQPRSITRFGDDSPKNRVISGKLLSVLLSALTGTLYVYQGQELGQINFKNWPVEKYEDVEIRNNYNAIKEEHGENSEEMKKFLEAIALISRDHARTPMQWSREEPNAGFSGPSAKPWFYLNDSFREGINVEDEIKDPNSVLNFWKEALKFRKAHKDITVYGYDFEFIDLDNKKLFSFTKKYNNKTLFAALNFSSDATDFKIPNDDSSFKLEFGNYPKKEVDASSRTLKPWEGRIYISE
Sequence of Probable alpha-glucosidase Os06g0675700 (Oryza sativa Japonica Group) (Q653V7 whole entry): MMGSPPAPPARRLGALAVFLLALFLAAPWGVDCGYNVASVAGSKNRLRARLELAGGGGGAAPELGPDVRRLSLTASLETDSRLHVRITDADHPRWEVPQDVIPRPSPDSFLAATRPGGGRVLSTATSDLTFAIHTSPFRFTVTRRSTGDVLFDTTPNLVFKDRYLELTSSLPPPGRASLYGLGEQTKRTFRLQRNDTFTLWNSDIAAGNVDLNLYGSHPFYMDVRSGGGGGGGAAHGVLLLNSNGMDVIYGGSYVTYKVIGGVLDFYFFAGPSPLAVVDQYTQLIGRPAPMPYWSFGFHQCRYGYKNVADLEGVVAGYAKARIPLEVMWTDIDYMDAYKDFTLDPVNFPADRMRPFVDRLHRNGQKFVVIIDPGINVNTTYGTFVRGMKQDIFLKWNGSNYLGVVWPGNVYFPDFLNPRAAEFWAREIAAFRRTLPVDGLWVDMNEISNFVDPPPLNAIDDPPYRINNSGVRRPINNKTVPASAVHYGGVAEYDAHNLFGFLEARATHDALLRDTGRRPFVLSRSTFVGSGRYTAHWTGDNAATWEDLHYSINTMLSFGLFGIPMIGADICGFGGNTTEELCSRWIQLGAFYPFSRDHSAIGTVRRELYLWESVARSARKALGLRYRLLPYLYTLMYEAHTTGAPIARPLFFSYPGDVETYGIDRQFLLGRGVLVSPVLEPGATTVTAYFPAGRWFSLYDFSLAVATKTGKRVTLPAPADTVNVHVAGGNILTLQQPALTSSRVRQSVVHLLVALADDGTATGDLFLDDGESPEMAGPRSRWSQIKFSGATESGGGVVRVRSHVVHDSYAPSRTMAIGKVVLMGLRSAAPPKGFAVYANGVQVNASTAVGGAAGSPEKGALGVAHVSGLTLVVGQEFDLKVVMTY
Sequence of Probable alpha-glucosidase Os06g0675700 (Q653V7 whole entry): as above
Sequence of Oligo-1,6-glucosidase IMA1 (P53051 whole entry): as the sequence (P53051 whole entry) above

inhibition [1] | inhibition (Helix pomatia) | IC50 (Beta-galactosidase) | inhibition [2] | IC50 (Beta-glucuronidase) | IC50 [4] | inhibition (Aspergillus niger) | IC50 [5] | inhibition (Penicillium decumbens) | IC50 [6] | inhibition [7] | inhibition [8] | inhibition (Prunus dulcis) | inhibition [9] | inhibition (Coffea) | inhibition [10] | inhibition [11] | IC50 [12] | IC50 [13] | Compound | also measured
25% | 0% | 420 µM | inactive | 594 µM | 157 µM | 0.3% | 812 µM | 1.5% | 65 µM | 14.7% | 17.2% | – | – | – | – | – | – | – | OC[C@@H]1CNC[C@@H](O)[C@@H](O)[C@@H]1O | IC50 [3]: 71 µM
15.8% | 0% | 442 µM | – | – | – | 14.2% | – | 0.9% | – | 0% | 16.6% | 41.4% | Active | 16.8% | 18.9% | 0% | – | – | OC[C@H]1CNC[C@@H](O)[C@@H](O)[C@@H]1O | inhibition (Canavalia ensiformis): 23%
– | 0.4% | 198 µM | inactive | 139 µM | 14 µM | 6.9% | 101 µM | 20.6% | 14 µM | – | 39.9% | – | – | – | 37.8% | – | 12 µM | 64 µM | C[C@@H]1CNC[C@@H](O)[C@@H](O)[C@@H]1O | –
– | 4.3% | 876 µM | – | – | – | 0% | 335 µM | 6.8% | – | – | 22.2% | 29.4% | Active | 37.6% | 0% | 0% | 226 µM | 181 µM | C[C@H]1CNC[C@@H](O)[C@@H](O)[C@@H]1O | inhibition (MDBK): Active; inhibition [14]: 49.2%

Source: ChEMBL document CHEMBL1932983, “Towards a stable noeuromycin analog with a D-manno configuration: synthesis and glycosidase inhibition of D-manno-like tri- and tetrahydroxylated azepanes” (Bioorg Med Chem, 2012)
